Test results taken from ChEMBL document CHEMBL1629531, “Hydroxycoumarin derivatives: novel and potent α-glucosidase inhibitors” (J Med Chem, 2010).
Activity calls are given as the source filed them. The rule behind the calls is not given here.

Legend:
[1] = Inhibition of alpha-glucosidase at 200 uM using para-nitrophenyl substrate
[2] = Inhibition of alpha-glucosidase using para-nitrophenyl substrate
[3] = Inhibition of beta-glucosidase at 200 uM using salicin substrate
Procedure, shortened: (§1)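 β-Glucosidase added to 1 mL mix of inhibitor, 5.0 mM salicin, 0.1 M NaAc-HAc pH 5.0, then reacted 10 min at 40 °C. Stopped with DNS reagent and developed 5 min in boiling water. Reducing sugar read at 540 nm against a glucose standard. Triplicates at five concentrations bracketing an estimated IC50. Maximum inhibition recorded at the top concentration tested (400 or 200 μM).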

[4] = Inhibition of alpha-glucosidase compound administered simultaneously with para-nitrophenyl substrate
Procedure, shortened: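 Yeast α-glucosidase assay with PNP glycoside substrate, inhibitor and substrate added together with no preincubation.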

[5] = Effect on secondary structure of alpha-glucosidase assessed as beta-turn content at 0.3 uM at circular dichroism method
Procedure, shortened: (§2)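 Yeast α-glucosidase secondary structure measured by far-UV CD (186-240 nm), protein 0.53-0.66 mg/mL, 0.1 cm quartz cuvette, 5 accumulations per spectrum. Spectra recorded after exposure to inhibitor and compared with enzyme alone. α-helix, β-sheet, β-turn and random fractions estimated by secondary-structure deconvolution.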

[6] = Noncompetitive inhibition of alpha-glucosidase by Lineweaver-Burk plot
Procedure, shortened: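 Yeast α-glucosidase (50 μL, 10 U/mL) preincubated with inhibitor at 37 °C for 1 h, then PNP glycoside substrate added at varying concentrations. Rate of PNP hydrolysis read at several inhibitor concentrations. Mode assigned from Lineweaver-Burk (1/rate vs 1/[substrate]) double-reciprocal plots. Ki taken from Dixon plot and averaged over the inhibitor concentrations.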

[7] = Inhibition of Aspergillus oryzae Beta-galactosidase at 200 uM
Procedure, shortened: (§3)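 β-Galactosidase from Aspergillus oryzae (9.4 unit/mg solid) assayed by a modified literature method. Values are means of ≥3 determinations. NA means <20% inhibition at 400 μM. Maximum inhibition recorded at the top concentration tested (400 or 200 μM).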

[8] = Inhibition of beta-glucosidase using salicin substrate; procedure, shortened: as §1
[9] = Inhibition of Aspergillus oryzae Beta-galactosidase; procedure, shortened: as §3
[10] = Effect on secondary structure of alpha-glucosidase assessed as random content at 0.5 uM at circular dichroism method; procedure, shortened: as §2
[11] = Effect on secondary structure of alpha-glucosidase assessed as beta-sheet content at 0.3 uM at circular dichroism method; procedure, shortened: as §2
[12] = Inhibition of alpha-glucosidase using para-nitrophenyl substrate by dose responsive study
[13] = Effect on secondary structure of alpha-glucosidase assessed as alpha-helix content at 0.3 uM at circular dichroism method; procedure, shortened: as §2
[14] = Effect on secondary structure of alpha-glucosidase assessed as random content at 0.3 uM at circular dichroism method; procedure, shortened: as §2
[15] = Effect on secondary structure of alpha-glucosidase assessed as beta-turn content at 0.5 uM at circular dichroism method; procedure, shortened: as §2
[16] = Slow binding inhibition of alpha-glucosidase compound administered 1 hr at 37 degC before initiation of enzyme reaction using para-nitrophenyl substrate
Procedure, shortened: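 Yeast α-glucosidase preincubated with inhibitor at 37 °C for 1 h before the reaction is started with PNP glycoside substrate.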

[17] = Effect on secondary structure of alpha-glucosidase assessed as alpha-helix content at 0.5 uM bt circular dichroism method; procedure, shortened: as §2
[18] = Effect on secondary structure of alpha-glucosidase assessed as beta-sheet content at 0.5 uM at circular dichroism method; procedure, shortened: as §2
[19] = Inhibition of Aspergillus oryzae Beta-galactosidase at 400 uM; procedure, shortened: as §3
[20] = Inhibition of beta-glucosidase at 400 uM using salicin substrate; procedure, shortened: as §1

For Cc1ccc2oc(=O)cc(O)c2c1, the inhibition [1] was less than 20%.

O=c1c(-c2ccc(O)cc2)coc2cc(O)cc(O)c12 [GENISTEIN] gave an IC50 [2] of 12.4 µM.

Cc1cc(=O)oc2c(O)c(O)ccc12 [4-METHYLDAPHNETIN] gave an IC50 [2] of 52.7 µM.

With COc1ccc2c(O)cc(=O)oc2c1 the IC50 [2] was 96.1 µM.

COc1ccc2c(OC)cc(=O)oc2c1 gave an IC50 [2] greater than 100 µM.

In the case of O=c1oc2cc(O)ccc2c(O)c1-c1c(O)ccc(O)c1-c1c(O)c2ccc(O)cc2oc1=O, the inhibition [3] is reported as 23%, the IC50 [4] is reported as 88.4 µM and the Activity [5] is reported as 13.4%. The Ki [6] was 587 nM, the inhibition [7] was 2% and the IC50 ([8]; read-out: IC50) was greater than 200 µM. For the same compound, the IC50 ([9]; read-out: IC50) was greater than 200 µM, the Activity [10] was 28.1% and the Activity [11] was 23.8%. The inhibition [12] was “Dose-dependent effect”, the IC50 [2] was 0.86 µM and the Activity [13] was 33.4%. The Activity [14] was 29.4%, the Activity [15] was 9.2% and the inhibition [16] was “Active”. For the same compound, the Activity [17] was 32.7% and the Activity [18] was 30%.

With Cc1c(O)ccc2c(O)cc(=O)oc12 the IC50 ([8]; read-out: IC50) was 87.6 µM, the IC50 [9] was “Not Active” and the inhibition [19] was 0%. For the same compound, the IC50 [2] was 50.5 µM.

Cc1cc(=O)oc2cc(O)ccc12 [HYMECROMONE] showed an IC50 [2] of 56.2 µM.

With O=c1ccc2cc(O)ccc2o1 the inhibition [1] was less than 20%.

In the case of O=c1cc(O)c2ccc(O)cc2o1, the Activity [5] is reported as 18%, the IC50 ([8]; read-out: IC50) is reported as greater than 400 µM and the IC50 [9] is reported as “Not Active”. It also gave an Activity [10] of 34.1%, an inhibition [19] of 0% and an Activity [11] of 5.3%. It also gave an IC50 [2] of 38.9 µM, an inhibition [20] of 36.7% and an Activity [13] of 47.1%. It also gave an Activity [14] of 29.4%, an Activity [15] of 21.4% and an Activity [17] of 37.1%. For the same compound, the Activity [18] was 7.4%.

With O=c1oc2ccccc2cc1O [3-HYDROXYCOUMARIN] the IC50 [8] was “Not Active”, the IC50 [9] was “Not Active” and the inhibition [19] was 0%. For the same compound, the IC50 [2] was 35.3 µM.

COc1ccc2c(OC)cc(=O)oc2c1C gave an inhibition [1] of less than 20%.

With OC[C@H]1NC[C@H](O)[C@@H](O)[C@@H]1O [DUVOGLUSTAT] the IC50 [2] was 35.5 µM.

With Cc1cc(=O)oc2cc(O)cc(O)c12 [5,7-DIHYDROXY-4-METHYLCOUMARIN] the IC50 ([8]; read-out: IC50) was 45.4 µM, the IC50 ([9]; read-out: IC50) was greater than 200 µM and the inhibition [19] was 53.9%. The IC50 [2] was 64.6 µM.

O=c1ccc2cc(O)c(O)cc2o1 showed an inhibition [1] of less than 20%.

Cc1cc(=O)oc2cc(O)c(O)cc12 [4-METHYLESCULETIN] showed an IC50 [2] of 94.2 µM.
